NALP3 yeast inh = NALP3 inflammasome inhibitors in reconstituted yeast, primary screen, luminescence, uHTS; 330,000 compounds, 0.39% hits; inhibition, % at 10 µM; Yeast reconstituted NLRP3/ASC/caspase-1, beta-gal luminescence, 24 h;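 active = inhibition of 50% or more; inactive = inhibition below 50%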
IMP-1 inh = IMP-1 metallo-beta-lactamase inhibitors, primary screen, biochemical, epi-absorbance readout, Pseudomonas aeruginosa enzyme. metallo-beta-lactamase IMP-1 (Pseudomonas aeruginosa). purified IMP-1, nitrocefin hydrolysis, epi-absorbance fluorescence. inhibition, % at 5.6 µM. 290,000 compounds, 0.45% hits. AID 1556, 2009;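 active = inhibition above the mean plus 3 SD of all compounds in the same screening run, cut at about 4.5% in these data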
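assay system = purified recombinant IMP-1 metallo-beta-lactamase enzyme | schedule = 15 min preincubation plus 25 min reaction at 25 °C | signal = Epi-absorbance fluorescence, 480 nm excitation, 530 nm emission | read-out basis = percent inhibition from optical density relative to buffer-blank wells | controls = IMP-1 with DMSO as 0%, enzyme-free DMSO as 100%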
PolyA inhibitor = polyadenylation inhibitors in yeast reporter cells, primary screen, luminescence, S. cerevisiae; S. cerevisiae SKY197-pL101 polyadenylation reporter, beta-gal luminescence; efflux-impaired pdr1/pdr3 knockout yeast; score 100 = 6 SD above DMSO; activity score, % at 12 µM; 300,000 compounds, 0.02% hits; AID 1875, 2009;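 active = lowest replicate activity score at least 50, where 100 means six control SD above control mean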;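 also: yeast exposed to compound for 9 h at 30 °C; higher score means more reporter readthrough which indicates perturbed polyadenylation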
SUMO Mot1 rescue = yeast Mot1-301 growth rescue at high temperature, primary screen, SUMOylation pathway inhibitor project, S. cerevisiae, ATP luminescence, 38.5C; S. cerevisiae Mot1-301 growth rescue; percent above DMSO median, 100 means doubled; growth rescue, % at 18.8 µM; 320,000 compounds, 1% hits;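 active = every valid replicate shows activation above 250% relative to neutral control wells; inactive = the rest, any valid replicate at or below 250%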
NALP1 inh = NALP1 inflammasome inhibitors in reconstituted yeast, colorimetric, S. cerevisiae, triplicate retest. 280,000 compounds, 0.61% hits. S. cerevisiae NALP1/ASC/caspase-1 growth, X-gal OD620, 72 h. inhibition, % at 10 µM; in the data active = inhibition mostly above about 24%, no sharp cut-off; inactive = mostly below about 32%
VIM-2 inhibitor = VIM-2 metallo-beta-lactamase inhibitors, primary screen, biochemical, epi-absorbance readout, Pseudomonas aeruginosa enzyme; purified VIM-2, nitrocefin hydrolysis, epi-absorbance fluorescence; inhibition, % at 5.6 µM; 290,000 compounds, 0.89% hits; AID 1527, 2009;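 active = inhibition above the mean of all tested compounds plus 3 SD, cutoff set per screening run, cut at about 7.5% in these data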;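 also: red hydrolysis product quenches plate fluorescence so inhibitors raise well fluorescence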
Hits are given with their value; - = inactive; . = not tested or not shown. The list is not random: actives were taken first. Their share in the collection is about 2.9%.

SMILES | NALP3 yeast inh | IMP-1 inh | PolyA inhibitor | SUMO Mot1 rescue | NALP1 inh | VIM-2 inhibitor
Cc1ccc(-c2c(C(=O)N/N=C/C3CC=CCC3)nnn2-c2nonc2N)cc1 (stereo not drawn) | - | - | - | - | - | -
O=C(/C=C/c1ccccc1)NCCC1=CCCCC1 | - | - | - | - | 50.6 | -
O=C(/C=C/c1cccc([N+](=O)[O-])c1)c1ccco1 | - | - | - | - | 47 | -
C(C#CCCCCCCCCC[n+]1ccccc1)#CCCCCCCCCC[n+]1ccccc1 | . | - | - | - | 82 | -
CCOC(=O)COc1ccc2nsnc2c1Cl | - | - | - | - | - | -
CC(C)c1ccc(NC(=O)[C@@H]2CCC(=O)N2C2OC(=O)c3ccccc32)cc1 (stereo partly drawn) | - | - | - | - | - | -
C=C(Cl)COc1cc(C)cc2oc(=O)cc(CC)c12 | - | - | - | 329.2 | - | -
O=C(CSc1nc2cc([N+](=O)[O-])ccc2n1-c1ccc(F)cc1)NC1CCS(=O)(=O)C1 (stereo not drawn) | - | - | - | - | . | -
CC(=O)c1c(O)c(C)c(O)c2c1OC1=CC(=O)C(C(C)=O)C(=O)[C@@]12C (stereo partly drawn) | - | - | - | . | - | -
COc1ccc([N+](=O)[O-])cc1NC(=O)CSCc1cc(C)cc(C)c1 | - | - | - | . | - | -
Cc1cc(C)nc(SC2CC(=O)N(c3ccc(C)c(C)c3)C2=O)n1 (stereo not drawn) | - | - | - | - | - | -
CCCCN(C)CCNC(=O)c1cc2c(-c3cccc(OC)c3)nn(C)c2s1 | - | - | - | - | - | 10
O=C(CSc1nc2ccccc2[nH]1)NC1CCCC1 | - | - | - | - | - | -
NS(=O)(=O)c1cccc(NC(=O)COC(=O)CCN2C(=O)c3ccccc3C2=O)c1 | - | . | . | - | . | .
CC(=O)Nc1ccc(NS(=O)(=O)c2ccccc2)cc1 | - | - | - | . | - | -
Cc1ccc(C)c(CNS(=O)(=O)c2c(C(=O)N3CCCC3)c(C)n(C)c2C)c1 | - | - | - | - | - | -
COc1ccccc1N1CCN(CCCCCCOc2ccc(F)cc2)CC1 | - | - | - | - | 46 | -
Cc1ccc(C(C(=O)NC(C)(C)C)N(Cc2ccc3c(c2)OCO3)C(=O)c2ccc(CN3CCOCC3)o2)o1 (stereo not drawn) | - | - | - | - | - | -
CCN1CCN(c2ncnc3c2sc(=S)n3-c2ccccc2)CC1 | - | - | - | - | 44 | -
O=c1[nH]cccc1-c1nc2ccccc2n1Cc1cccc(F)c1 | - | - | - | - | - | -
Cc1ccc(NC(=S)N2CCN(C(=O)c3ccccc3)CC2)c(C)c1 | - | - | - | 439.7 | - | -
CCCCN1C(=O)C(=O)N(CC(=O)Nc2cc(S(=O)(=O)N(C)C)ccc2C)C1=O | - | . | - | - | . | .
COCCNC(=O)CCc1c(C)nc2c(-c3ccc(F)cc3)c(C)nn2c1C | - | - | - | - | 36.2 | -
CCN(CC)CCOc1nc(C)nc2c1oc1ccccc12 | - | - | - | - | - | 8.6
Cn1c2ccccc2c(=O)c2c(=O)n(C3CCCCC3)c(-c3ccco3)nc21 | - | - | - | 580 | - | -
SMILES | NALP3 yeast inh | IMP-1 inh | PolyA inhibitor | SUMO Mot1 rescue | NALP1 inh | VIM-2 inhibitor
O=C(c1cc(-c2ccccn2)nc2c(Cl)cccc12)N1CCN(C(=O)C2CCCO2)CC1 (stereo not drawn) | - | - | - | - | 37.7 | -
Cc1c(NC(=O)COC(=O)c2cc3c4ccccc4n(C)c3s2)c(=O)n(-c2ccccc2)n1C | - | 4.8 | - | - | - | -
O=C(N[C@@H](Cc1ccccc1)C(=O)NC1CCCCCC1)c1ccco1 | - | - | - | - | 40.9 | -
COc1ccc(/C(C)=N/Nc2cccc(C(=O)O)c2)cc1OC | - | - | - | - | - | -
CC(C)N1CC(C(=O)Nc2ccccc2)CC1=O (stereo not drawn) | - | - | - | 305 | - | -
O=C(CN1CCCC1)NN=C(c1ccccc1)c1ccccc1 | - | - | - | 392 | - | -
CCCNC(=S)N1CCC(NC(=O)c2ccc(C)cc2)CC1 | - | - | - | - | - | -
Cn1c2ccccc2c2nnc(SCC(=O)Nc3cccc(C(=O)O)c3)nc21 | - | - | - | - | - | -
CCc1cccc(CC)c1-n1c(SCC(=O)N2CCCc3ccccc32)nc(O)cc1=O | - | . | . | - | . | .
COc1cc(NC(=O)COC(=O)CCCC2=NS(=O)(=O)c3ccccc3N2)cc(OC)c1 | - | - | - | 333 | - | -
O=C(CSc1nc2nc(-c3cccs3)cc(C(F)(F)F)c2c(=O)[nH]1)NCc1ccco1 | - | - | - | - | - | 8.1
O=C(Nc1cccc(C(F)(F)F)c1)c1ccccc1NC(=O)C1CCCCC1 | - | - | - | - | - | -
Cc1cc(C)n(CC(O)Cn2c3ccc(Cl)cc3c3cc(Cl)ccc32)c(=O)n1 (stereo not drawn) | - | - | - | - | - | -
CC1=CCC(C(=O)O)C(C(=O)NC2CCCCC2)C1 (stereo not drawn) | - | 32.0 | - | - | - | -
O=C(CNc1ccccc1)Nc1ccc(F)cc1 | - | - | - | - | 28 | -
CC(=O)Nc1ccc(S(=O)(=O)NNc2ccc([N+](=O)[O-])cc2)cc1 | - | - | - | 296 | - | -
Cc1ccc(N=Cc2cc(Cc3ccccc3Cl)cc([N+](=O)[O-])c2O)c(O)c1 | - | 6.3 | - | - | - | -
O=C(Nc1nccs1)c1ccc(-c2ccc([N+](=O)[O-])cc2)o1 | . | - | - | - | 32 | -
Cc1ccc(-c2nc3c(c(SCC(=O)N4CCOCC4)n2)Cc2c(CO)cnc(C)c2O3)cc1 | - | 8.9 | - | - | - | -
COc1ccc(-c2csc(Nc3ncccn3)n2)cc1C | - | - | - | - | - | -
COc1ccc(CCC(=O)NCc2cn3ccccc3n2)cc1 | - | - | - | - | . | -
CC(C)N1C(=O)CC(Nc2ccc(N3CCOCC3)cc2)C1=O (stereo not drawn) | - | - | - | - | - | -
O=C(O)c1cccc(S(=O)(=O)N2CCN(Cc3ccc4c(c3)OCO4)CC2)c1 | - | - | - | - | - | -
Cc1ccccc1-c1noc(-c2ccccc2C(=O)NCc2ccco2)n1 | - | - | - | - | 39 | -
